Bioassay records from PubChem.
Only a selection was taken, and hits are over-represented in it overall.
H69AR inhibit = proliferation blockers of H69AR lung cancer cells, primary screen, cell-based, human, 86K library; hit rate 6% among 85,000; viability, % at 10 µM; H69AR lung tumor viability, ATP luminescence, 72 h; stronger effect = lower value;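 active means viability at or below 40%; inactive means viability above 40%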;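 further: multidrug resistant small cell line overexpressing MRP-1 efflux transporter; 100% = mean luminescence of untreated control wells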
HUVEC inhibit = inhibitors of HUVEC proliferation, primary screen, cell-based, 384-well; CellTiter-Glo luminescence, 72 h; stronger effect = lower value; viability, % at 10 µM (by protocol); hit rate 1.1% among 86,000;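 active means viability at or below 30%; inactive means viability above 30%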;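 further: 100% = median luminescence of DMSO-only cell control wells on each plate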
HCT116 PTEN-null = growth suppression of PTEN-null HCT116, primary screen, cell-based, CellTiter-Glo | hit rate 1.2% among 140,000 | HCT116 PTEN-null viability, 60 h; stronger effect = lower value | viability, % at 10 µM;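 active means viability at or below a set limit, 4 SD under the median of all tested compounds, cut at about 3.7% in these data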;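 further: PTEN knockout HCT116 line with beta catenin targeted HCT116 as companion control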
HCT116 bCat-KO = primary screen for growth suppressors in beta-catenin knockout HCT116 cells (colon tumor, human) | HCT116 beta-catenin knockout viability, CellTiter-Glo, 60 h; stronger effect = lower value | viability, % at 10 µM | hit rate 1.5% among 140,000 | AID 818, 2007;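 active means viability at or under a set limit, the compound median less 4 SD, cut at about 6% in these data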;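 further: 0% = Hyamine 1622 control at 20 µM and 100% = untreated cell control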
Fibroblast inh = antiproliferative effect on LL 47 fibroblasts – human, LL 47 cells, CellTiter-Glo luminescence, primary screen. hit rate 1.1% among 85,000. LL 47 human lung fibroblast viability, ATP luminescence; stronger effect = lower value. viability, % at 10 µM;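 active means viability at or below 50% in the single dose screen; inactive means viability above 50%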;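 further: compound exposure lasted 72 h before the ATP readout; 100% = median luminescence of untreated cell-only wells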
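test system = LL 47 human lung fibroblasts | amount = 1,150 fibroblasts seeded per well | medium = 15% FBS in IMEM | times = overnight cell rest, 72 h compound treatment at 37 °C | measured by = CellTiter-Glo luminescence measuring cellular ATP | read-out = viability percentage against median untreated-cell control | benchmarks = cell-only wells, no compound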
Phagocyt inh = inhibitors of macrophage phagocytosis, primary screen, imaging, J774A.1 cells, IgG beads; J774A.1 macrophage IgG-bead phagocytosis; inhibition, % at 5 µM; hit rate 0.07% among 110,000;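 active means inhibition above the mean of the plate negative controls plus 5 SD, cut at about 13% in these data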;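 further: phagocytic index as fraction of beads internalized from green versus red external bead signal; plate controls were DMSO negative control for no effect and cytochalasin-D positive control for full effect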
An asterisk follows results filed as active; nt = not tested or not shown.

SMILES | H69AR inhibit | HUVEC inhibit | HCT116 PTEN-null | HCT116 bCat-KO | Fibroblast inh | Phagocyt inh
COc1ccc(Cn2c(SCc3ccc(C)cc3)nc3cc(OC)c(OC)cc3c2=N)cc1Cl | nt | nt | 1.2* | 1.2* | nt | 2
CCOC(=O)c1c(C)noc1CP(=O)(c1ccccc1)c1ccccc1 | 100 | 85 | 85 | 77 | 93 | nt
Cc1nc(SCC(=O)NCc2ccco2)c2c3c(sc2n1)CCCC3 | 59 | 85 | 72 | 67 | 94 | 1
Cc1ccnc(N(C(=O)c2cccs2)C(=O)c2cccs2)c1 | 71 | 87 | 98 | 92 | 95 | 0
COc1ccc(OC)c2sc(N3CCCCC3)nc12 | 80 | 94 | 112 | 91 | 46* | -2
O=C(Nc1ccccc1C(F)(F)F)N1CCN(C(c2ccccc2)c2ccccc2)CC1 | 31* | 69 | 85 | 89 | 86 | 1
Fc1ccc(-c2cc3nc(-c4ccccc4)cc(N4CCN(CCN5CCOCC5)CC4)n3n2)cc1 | 26* | 32 | 1.6* | 1.7* | 57 | -1
O=C(Cn1c(SCC(=O)N2CCCc3ccccc32)nc2ccccc21)N1CCCC1 | 80 | 81 | 93 | 91 | 88 | nt
CC(O)CN(Cc1cccc(Cl)c1)CC(C)O (centres undefined) | 88 | 93 | 103 | 90 | 107 | -2
CCCc1[nH][nH]c(=O)c1C(c1cccc(Cl)c1)C(C#N)C#N (centres undefined) | 17* | 57 | 103 | 93 | 90 | 1
CCOC(=O)N1CCC(n2c(SCC(=O)N3CCCC3)nc3ccccc3c2=O)CC1 | nt | nt | 81 | 74 | nt | nt
COc1cc(OC)cc(C(C)=O)c1 | 95 | 96 | 94 | 100 | 98 | nt
Cc1cc(C)nc(-n2nc(C)cc2Nc2ccccc2)n1 | 10* | 78 | 45 | 40 | 77 | 8
O=P(OCC1CC1)(c1ccccc1)c1ccccc1 | nt | nt | 106 | 100 | nt | -7
O=C(NCc1cccnc1)c1ccc(Cl)c(Cl)c1 | 86 | 95 | 95 | 95 | 91 | nt
CCOC(=O)CSC1=C(C#N)C(c2ccccc2Cl)C(C(=O)OC)C(=O)N1 (centres undefined) | 81 | 92 | 82 | 91 | 94 | 2
CCC(Sc1nc2n[nH]c(C)c2c(=N)n1-c1cc(Cl)ccc1C)C(=O)N1CCOCC1 (centres undefined) | 16* | 85 | 74 | 80 | 83 | nt
O/N=C1\CCCc2ccc(Cl)cc21 | nt | nt | 95 | 120 | nt | -4
O=C(NCC(c1cccs1)N1CCOCC1)c1ccc(Br)o1 (centres undefined) | 23* | 85 | 19 | 15 | 64 | -1
Cn1ccnc1C(O)(c1nnc(-c2ccccc2)o1)C(F)(F)F (centres undefined) | nt | nt | 95 | 93 | nt | nt
Cc1ccc(C(=O)c2cc3ccccc3o2)cc1 | 84 | 107 | 82 | 77 | 106 | nt
Cn1c(=O)[nH]c(=O)c2c1nc(N1CCCCC1)n2CCSc1nc2ccccc2o1 | 50 | 91 | 89 | 86 | 93 | 0
C#CC(=O)N(c1cccc(OC)c1)C(C(=O)NC1CCCC1)c1cccs1 (centres undefined) | nt | nt | 1.0* | 0.5* | nt | 47*
Cc1ccn2c(C(=O)N/N=C/c3ccc(CNC(=O)C(=O)Nc4ccc(C)c(C)c4)o3)c(C)nc2c1 | nt | nt | 68 | 60 | nt | -7
COc1ccc2c(c1)-c1nc(NC(=O)c3ccco3)sc1CC2 | 39* | 100 | 86 | 96 | 106 | 1
SMILES | H69AR inhibit | HUVEC inhibit | HCT116 PTEN-null | HCT116 bCat-KO | Fibroblast inh | Phagocyt inh
O=C(O)C1CC(=O)N(c2ccc(OCc3ccccc3Cl)cc2)C1 (centres undefined) | 96 | 97 | 88 | 88 | 102 | -1
CC(C)CC1N=C2c3ccccc3N=C(SCc3cc(=O)n4ccccc4n3)N2C1=O (centres undefined) | 67 | 68 | nt | nt | 57 | nt
Brc1ccc(-c2ccc(/C=N/Nc3nc4ccccc4[nH]3)o2)cc1 | nt | nt | 47 | 57 | nt | 4
O=C(N/N=C/c1cccnc1)c1ccccc1[N+](=O)[O-] | nt | nt | 100 | 87 | nt | -11
CC1CCN(C(=O)CN(c2ccc(Cl)c(C(F)(F)F)c2)S(C)(=O)=O)CC1 | 96 | 107 | 88 | 87 | 105 | 155*
CN1C/C(=C\c2ccc(N3CCOCC3)cc2)C(=O)/C(=C/c2ccc(N3CCOCC3)cc2)C1 | nt | nt | 2.2* | 2.9* | nt | -12
COc1cnc(SCc2ccc(Cl)cc2Cl)nc1Cl | nt | nt | 91 | 90 | nt | -1
CN(c1ccccc1)S(=O)(=O)c1cccc(NC(=O)CC(C)(C)C)c1 | nt | nt | 54 | 64 | nt | -11
O=C(NC(=S)Nc1cc(-c2nc3ccccc3[nH]2)ccc1Cl)c1ccc2c(c1)OCO2 | nt | nt | 1.5* | 1.6* | nt | nt
COc1cc2c(cc1NC(=O)CN(C)Cc1ccc(OC)c(OC)c1)oc1ccccc12 | nt | nt | 23 | 22 | nt | -1
COc1ccc(-c2cc(C(F)(F)F)n3nc(C(=O)NCc4ccco4)cc3n2)cc1OC | 54 | 82 | 74 | 83 | 75 | -2
Cc1ccc(C)c(S(=O)(=O)Nc2ccc3scnc3c2)c1 | 17* | 63 | 31 | 30 | nt | 10
Cc1sc2c(c1C)c(=O)n(-c1cccc(C(F)(F)F)c1)c(=O)n2CC(=O)NCc1ccco1 | 91 | 96 | 110 | 89 | 101 | 0
O=C(Nc1nc2c(s1)CCCC2)C1COc2ccccc2O1 (centres undefined) | 87 | 94 | 76 | 77 | 96 | 0
COc1cccc2sc(Nc3nnc(-c4cccs4)o3)nc12 | 23* | 2.8* | 8 | 2.6* | 41* | 3
CCOc1ccc(CCNC(=O)C2CCC(=O)N2C2CCCCC2)cc1OCC (centres undefined) | 87 | 95 | 98 | 96 | 98 | nt
Cn1cc(C(=O)NC2CCCCCCC2)c(=O)c2cc(S(=O)(=O)N3CCCC3)ccc21 | 32* | 52 | 80 | 95 | 49* | nt
COc1ccc2nc(NC(=O)CSC3=NCCS3)sc2c1 | 43 | 30* | 78 | 73 | 94 | -1
CCCCCCn1c2c(c(=N)c3c1CCC3)CCC2 | 26* | 92 | 6 | 5.2* | 67 | -1
CCCc1sc(N/N=C/c2ccccn2)nc1-c1ccc(F)cc1 | 13* | 15* | 3.1* | 3.2* | 19* | nt
COc1ccccc1CNC(=O)c1c(-c2ccccc2)nn(-c2ccccc2)c1C | nt | nt | nt | 78 | nt | -1
Cc1cc(Cl)c(S(=O)(=O)N2CCN(c3cccc(C)c3C)CC2)cc1OCC(N)=O | 38* | 88 | 68 | 58 | 90 | -1
COC(=O)c1cc(=O)nc2sc(-c3ccc(F)cc3)nn12 | 36* | 79 | 93 | 92 | 93 | -2
